According to ChEMBL document CHEMBL1629416, “Developing dual functional allosteric modulators of GABA(A) receptors” (Bioorg Med Chem, 2010):
Values joined by “and” are separate entries in the source; they are usually repeats but may differ in a detail not shown here. Identical values can stand only once. Active and inactive are the calls of the source. The calls are words filed in the database; no cut-off is given here.

Key:
[1] = target: T1, GABA-A receptor; alpha-2/beta-3/gamma-2 (Homo sapiens) (UniProt P18507+P28472+P47869); assay: Positive allosteric modulation of human alpha2beta3gamma2 GABA receptor expressed in Xenopus laevis oocytes at 1 uM; type: cell-based; conditions: Oocyte
Outline: (§1)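 Two-electrode voltage clamp on oocytes expressing human α/β/γ2 subtypes, used 2–10 days after injection. […] Baseline was the mean of three GABA-alone pulses. Result is % modulation, mean ± SEM over individual oocytes.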

[2] = target: T2, GABA-A receptor; alpha-5/beta-3/gamma-2 (Homo sapiens) (UniProt P18507+P28472+P31644); assay: Positive allosteric modulation of human alpha5beta3gamma2 GABA receptor expressed in Xenopus laevis oocytes at 1 uM; type: cell-based; conditions: Oocyte; outline: as §1
[3] = target: T3, GABA-A receptor; alpha-2/beta-3/gamma-2 (Homo sapiens, UniProt P18507+P28472+P47869); assay: Displacement of [3H]flunitrazepam from human alpha2beta3gamma2 GABA receptor in Sf9 membranes after 1 hr by liquid scintillation counting
T3 sequence (P18507 whole entry): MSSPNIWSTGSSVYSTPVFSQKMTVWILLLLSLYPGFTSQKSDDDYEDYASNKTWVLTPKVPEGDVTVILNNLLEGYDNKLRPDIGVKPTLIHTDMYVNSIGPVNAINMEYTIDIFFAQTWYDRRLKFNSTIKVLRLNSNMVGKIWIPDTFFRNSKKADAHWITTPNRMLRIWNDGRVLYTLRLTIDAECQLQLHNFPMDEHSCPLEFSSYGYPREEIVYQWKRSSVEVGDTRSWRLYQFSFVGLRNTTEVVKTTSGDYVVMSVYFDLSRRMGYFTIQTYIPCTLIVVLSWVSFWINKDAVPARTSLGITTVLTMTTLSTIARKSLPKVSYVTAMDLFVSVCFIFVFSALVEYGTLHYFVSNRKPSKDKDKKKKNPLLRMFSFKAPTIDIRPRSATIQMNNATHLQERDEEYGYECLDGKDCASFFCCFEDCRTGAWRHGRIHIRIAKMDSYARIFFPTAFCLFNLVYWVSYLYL
T3 sequence (P28472 whole entry): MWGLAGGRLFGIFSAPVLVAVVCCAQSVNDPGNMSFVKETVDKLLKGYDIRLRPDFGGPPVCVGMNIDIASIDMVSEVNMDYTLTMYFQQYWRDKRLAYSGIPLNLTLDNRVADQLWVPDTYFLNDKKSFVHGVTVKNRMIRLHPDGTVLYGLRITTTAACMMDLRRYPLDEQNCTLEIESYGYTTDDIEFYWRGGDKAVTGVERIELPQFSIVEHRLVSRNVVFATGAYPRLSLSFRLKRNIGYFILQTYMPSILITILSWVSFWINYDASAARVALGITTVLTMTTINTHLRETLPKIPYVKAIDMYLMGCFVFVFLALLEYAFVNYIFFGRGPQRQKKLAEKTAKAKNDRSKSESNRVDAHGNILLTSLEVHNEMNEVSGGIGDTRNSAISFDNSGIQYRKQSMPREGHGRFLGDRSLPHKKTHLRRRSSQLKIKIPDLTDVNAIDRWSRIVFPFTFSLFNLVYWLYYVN
T3 sequence (P47869 whole entry): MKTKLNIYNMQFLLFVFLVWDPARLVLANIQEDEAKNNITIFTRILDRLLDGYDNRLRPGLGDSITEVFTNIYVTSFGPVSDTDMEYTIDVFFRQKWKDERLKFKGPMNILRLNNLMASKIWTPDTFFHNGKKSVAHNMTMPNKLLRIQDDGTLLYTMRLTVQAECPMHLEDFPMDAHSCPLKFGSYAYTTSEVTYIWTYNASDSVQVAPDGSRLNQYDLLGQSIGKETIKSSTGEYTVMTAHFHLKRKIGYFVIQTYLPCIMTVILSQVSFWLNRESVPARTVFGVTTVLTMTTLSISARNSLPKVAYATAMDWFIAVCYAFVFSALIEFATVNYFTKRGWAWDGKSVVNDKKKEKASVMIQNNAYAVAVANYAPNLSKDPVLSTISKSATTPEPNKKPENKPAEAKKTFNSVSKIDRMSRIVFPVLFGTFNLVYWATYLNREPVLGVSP
Outline: (§2)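 [3H]Flunitrazepam (3 nM) competition on recombinant Sf9 membranes co-expressing α, β and γ2 subunits. Compound incubated 1 h at 4 °C in 20 mM Tris–citrate, 200 mM NaCl, pH 7.8, with membrane protein.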

[4] = target: T2, GABA-A receptor; alpha-5/beta-3/gamma-2 (Homo sapiens); assay: Negative allosteric modulation of human alpha5beta3gamma2 GABA receptor expressed in Xenopus laevis oocytes at 1 uM; type: cell-based; conditions: Oocyte; outline: as §1
[5] = target: T4, GABA-A receptor; alpha-3/beta-3/gamma-2 (Homo sapiens) (UniProt P18507+P28472+P34903); assay: Negative allosteric modulation of human alpha3beta3gamma2 GABA receptor expressed in Xenopus laevis oocytes at 1 uM; type: cell-based; conditions: Oocyte
[6] = target: T5, GABA-A receptor; alpha-1/beta-2/gamma-2 (Homo sapiens) (UniProt P14867+P47870+P18507); assay: Negative allosteric modulation of human alpha1beta2gamma2 GABA receptor expressed in Xenopus laevis oocytes at 1 uM; type: cell-based; conditions: Oocyte
[7] = target: T3, GABA-A receptor; alpha-2/beta-3/gamma-2; assay: Binding affinity to human alpha2beta3gamma2 GABA receptor expressed in Xenopus laevis oocytes; type: cell-based, Oocyte
[8] = target: T6, GABA-A receptor; alpha-3/beta-3/gamma-2 (Homo sapiens, UniProt P18507+P28472+P34903); assay: Binding affinity to human alpha3beta3gamma2 GABA receptor expressed in Xenopus laevis oocytes; type: cell-based, Oocyte
T6 sequence (P18507 whole entry): T3 sequence (P18507 whole entry)
T6 sequence (P28472 whole entry): T3 sequence (P28472 whole entry)
T6 sequence (P34903 whole entry): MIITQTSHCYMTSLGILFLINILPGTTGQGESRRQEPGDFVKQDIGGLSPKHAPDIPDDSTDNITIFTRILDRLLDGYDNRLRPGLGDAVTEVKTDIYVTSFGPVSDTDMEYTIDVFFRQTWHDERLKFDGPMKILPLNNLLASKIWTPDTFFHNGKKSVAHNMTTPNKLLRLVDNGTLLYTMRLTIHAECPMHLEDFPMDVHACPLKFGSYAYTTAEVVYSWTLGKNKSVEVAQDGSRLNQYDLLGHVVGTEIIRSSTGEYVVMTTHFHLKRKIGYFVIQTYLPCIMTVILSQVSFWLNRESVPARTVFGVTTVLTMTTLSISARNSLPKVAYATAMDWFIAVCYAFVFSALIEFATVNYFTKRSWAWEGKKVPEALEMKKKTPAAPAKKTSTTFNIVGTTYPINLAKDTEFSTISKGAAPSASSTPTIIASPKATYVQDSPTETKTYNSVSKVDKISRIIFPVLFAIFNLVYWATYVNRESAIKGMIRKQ

[9] = target: T7, GABA-A receptor; alpha-1/beta-2/gamma-2 (Homo sapiens, UniProt P14867+P18507+P47870); assay: Binding affinity to human alpha1beta2gamma2 GABA receptor expressed in Xenopus laevis oocytes; type: cell-based, Oocyte
T7 sequence (P14867 whole entry): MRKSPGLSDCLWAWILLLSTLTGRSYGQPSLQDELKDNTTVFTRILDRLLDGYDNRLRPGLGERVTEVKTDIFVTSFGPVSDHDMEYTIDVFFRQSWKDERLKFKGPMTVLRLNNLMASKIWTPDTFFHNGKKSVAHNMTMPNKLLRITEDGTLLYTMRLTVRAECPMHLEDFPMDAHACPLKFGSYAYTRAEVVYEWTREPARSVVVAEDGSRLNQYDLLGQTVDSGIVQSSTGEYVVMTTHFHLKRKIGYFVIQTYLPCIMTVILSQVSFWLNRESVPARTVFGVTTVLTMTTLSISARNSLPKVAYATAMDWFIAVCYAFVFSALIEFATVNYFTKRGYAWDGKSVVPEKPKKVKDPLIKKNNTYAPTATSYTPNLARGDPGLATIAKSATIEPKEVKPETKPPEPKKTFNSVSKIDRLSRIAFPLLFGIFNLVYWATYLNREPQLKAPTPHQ
T7 sequence (P47870 whole entry): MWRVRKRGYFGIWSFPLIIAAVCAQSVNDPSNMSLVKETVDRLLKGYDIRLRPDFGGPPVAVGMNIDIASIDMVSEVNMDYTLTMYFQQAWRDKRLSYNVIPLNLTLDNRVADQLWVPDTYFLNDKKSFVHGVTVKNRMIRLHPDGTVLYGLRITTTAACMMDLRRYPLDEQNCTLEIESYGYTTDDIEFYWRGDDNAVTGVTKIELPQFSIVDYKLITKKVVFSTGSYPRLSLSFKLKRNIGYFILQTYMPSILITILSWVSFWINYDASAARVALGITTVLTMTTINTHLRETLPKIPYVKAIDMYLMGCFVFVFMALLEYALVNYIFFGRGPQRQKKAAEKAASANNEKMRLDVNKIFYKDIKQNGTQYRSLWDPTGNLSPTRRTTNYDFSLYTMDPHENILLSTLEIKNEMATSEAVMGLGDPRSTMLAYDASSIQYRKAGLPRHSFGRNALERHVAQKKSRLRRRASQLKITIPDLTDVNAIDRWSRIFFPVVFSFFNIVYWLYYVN
T7 sequence (P18507 whole entry): T3 sequence (P18507 whole entry)

[10] = target: T8, GABA-A receptor; alpha-5/beta-3/gamma-2 (Homo sapiens, UniProt P18507+P28472+P31644); assay: Binding affinity to human alpha5beta3gamma2 GABA receptor expressed in Xenopus laevis oocytes; type: cell-based, Oocyte
T8 sequence (P18507 whole entry): T3 sequence (P18507 whole entry)
T8 sequence (P28472 whole entry): T3 sequence (P28472 whole entry)
T8 sequence (P31644 whole entry): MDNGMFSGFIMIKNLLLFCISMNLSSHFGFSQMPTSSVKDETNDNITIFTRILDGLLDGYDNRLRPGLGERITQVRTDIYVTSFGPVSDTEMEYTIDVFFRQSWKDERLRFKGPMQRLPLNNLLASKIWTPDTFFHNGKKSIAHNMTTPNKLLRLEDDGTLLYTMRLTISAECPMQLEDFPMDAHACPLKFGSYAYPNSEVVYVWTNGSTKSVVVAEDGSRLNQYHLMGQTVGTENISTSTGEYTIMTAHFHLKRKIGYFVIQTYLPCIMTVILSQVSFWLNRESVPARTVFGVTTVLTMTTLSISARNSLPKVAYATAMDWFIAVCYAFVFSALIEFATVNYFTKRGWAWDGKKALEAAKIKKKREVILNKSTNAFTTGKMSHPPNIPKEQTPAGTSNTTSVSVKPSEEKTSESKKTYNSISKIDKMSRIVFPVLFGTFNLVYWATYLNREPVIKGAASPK

[11] = target: T1, GABA-A receptor; alpha-2/beta-3/gamma-2 (Homo sapiens); assay: Negative allosteric modulation of human alpha2beta3gamma2 GABA receptor expressed in Xenopus laevis oocytes at 1 uM; type: cell-based; conditions: Oocyte; outline: as §1
[12] = target: T4, GABA-A receptor; alpha-3/beta-3/gamma-2 (Homo sapiens); assay: Positive allosteric modulation of human alpha3beta3gamma2 GABA receptor expressed in Xenopus laevis oocytes at 1 uM; type: cell-based; conditions: Oocyte; outline: as §1
[13] = target: T8, GABA-A receptor; alpha-5/beta-3/gamma-2; assay: Displacement of [3H]flunitrazepam from human alpha5beta3gamma2 GABA receptor in Sf9 membranes after 1 hr by liquid scintillation counting; outline: as §2
[14] = target: T5, GABA-A receptor; alpha-1/beta-2/gamma-2 (Homo sapiens); assay: Positive allosteric modulation of human alpha1beta2gamma2 GABA receptor expressed in Xenopus laevis oocytes at 1 uM; type: cell-based; conditions: Oocyte; outline: as §1
[15] = target: T5, GABA-A receptor; alpha-1/beta-2/gamma-2 (Homo sapiens); assay: Effect on human alpha1beta2gamma2 GABA receptor expressed in Xenopus laevis oocytes at 10 uM; type: cell-based; conditions: Oocyte

SMILES	Activity [1]	Activity [2] [%]	Ki [3] [nM]	Activity [4]	Activity [5] [%]	Activity [6] [%]	EC50 [7] [nM]	EC50 [8] [nM]	EC50 [9] [nM]	EC50 [10] [nM]	Activity [11] [%]	Activity [12] [%]	Ki [13] [nM]	Activity [14] [%]	Activity [15]
Nc1c(C(=O)NC2CC2)nnc2c(-c3ncccn3)c(F)ccc12	39%	2	–	–	–	–	–	–	–	–	–	–	–	–	–
CCCNC(=O)c1nnc2c(-c3ncccn3)c(F)ccc2c1N	31%	–	6	3%	–	–	–	–	–	–	–	–	–	–	–
CCCNC(=O)c1nnc2c(-c3cncc(C(=O)N4CCC4)c3)cccc2c1N	–	–	–	45%	11	14	54	174	389	455	5	–	–	–	–
CCCNC(=O)c1nnc2c(-c3ncccn3)cccc2c1N	–	–	380	–	–	5	104	379	–	1130	–	41	–	–	–
Nc1c(C(=O)NC2CC2)nnc2c(-c3ncccn3)cccc12	54%	–	–	5%	–	–	–	–	–	–	–	–	–	–	–
Nc1c2c(nc3c(-c4ncccn4)cccc13)CN(C1CCC1)C2=O	44% and 38%	–	8.3	46% and 32%	–	–	34	77	–	206	–	40	14	1	inactive
CCc1c(C(=O)OC)ncc2[nH]c3cc(OC)c(OC)cc3c12	–	–	–	69%	58	68	14	10	9	3	61	–	–	–	–
